Calls of active or inactive are those of the source. No cut-off for these calls is given here.
Assays:
D(2) dopamine receptor [1] = molecular target: T1, D(2) dopamine receptor (Homo sapiens, UniProt P14416); assay: Displacement of [3H] Spiperone from human D2S receptor expressed in CHO cells by competitive radioligand binding assay; assay type: cell-based
[2] = molecular target: T2, Alpha-1A adrenergic receptor (Homo sapiens) (UniProt P35348); assay: Antagonist activity at human alpha1A adrenergic receptor expressed in HEK293T cells assessed as accumulation of inositol monophosphate using d2-labelled IP1 conjugate incubated for 60 mins by HTRF assay; assay type: functional, cell-based
T2 sequence (whole entry): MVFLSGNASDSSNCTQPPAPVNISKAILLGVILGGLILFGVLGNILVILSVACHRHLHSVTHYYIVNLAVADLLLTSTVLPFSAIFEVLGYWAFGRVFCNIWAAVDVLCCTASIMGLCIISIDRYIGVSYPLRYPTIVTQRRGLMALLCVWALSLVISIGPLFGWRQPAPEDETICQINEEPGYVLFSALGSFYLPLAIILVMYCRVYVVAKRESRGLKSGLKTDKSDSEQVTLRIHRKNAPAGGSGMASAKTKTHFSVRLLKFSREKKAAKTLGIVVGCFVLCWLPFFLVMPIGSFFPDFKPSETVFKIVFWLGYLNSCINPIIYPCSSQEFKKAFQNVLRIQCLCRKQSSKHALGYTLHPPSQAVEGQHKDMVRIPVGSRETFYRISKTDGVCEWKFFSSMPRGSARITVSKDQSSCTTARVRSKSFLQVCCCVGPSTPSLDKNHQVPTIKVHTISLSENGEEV

[3] = molecular target: T3, Muscarinic acetylcholine receptor M2 (Homo sapiens, UniProt P08172); assay: Displacement of [3H] NMS from muscarinic M2 receptor (unknown origin)
T3 sequence (P08172 whole entry): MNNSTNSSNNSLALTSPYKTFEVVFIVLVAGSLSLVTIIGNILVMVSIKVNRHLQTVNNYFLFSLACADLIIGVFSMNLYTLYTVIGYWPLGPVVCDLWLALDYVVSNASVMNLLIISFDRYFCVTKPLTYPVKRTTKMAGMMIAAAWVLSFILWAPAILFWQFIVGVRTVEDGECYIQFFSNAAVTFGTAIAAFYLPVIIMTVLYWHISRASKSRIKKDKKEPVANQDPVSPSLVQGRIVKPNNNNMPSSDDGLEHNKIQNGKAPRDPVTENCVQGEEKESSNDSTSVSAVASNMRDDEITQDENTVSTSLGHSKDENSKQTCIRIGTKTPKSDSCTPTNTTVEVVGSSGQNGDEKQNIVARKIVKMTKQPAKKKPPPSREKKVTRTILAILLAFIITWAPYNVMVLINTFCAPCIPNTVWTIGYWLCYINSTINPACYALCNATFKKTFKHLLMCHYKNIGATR
How it was run: (§1)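 Radioligand competition binding; Ki given as mean ± SD from two individual experiments, each run in triplicate.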

D(2) dopamine receptor [4] = molecular target: T1, D(2) dopamine receptor; assay: Displacement of [3H] Spiperone from human D2L receptor expressed in CHO cells by competitive radioligand binding assay; assay type: cell-based
[5] = Drug metabolism in Sprague-Dawley rat liver microsomes assessed as unchanged remaining parent compound at 20 uM measured after 120 mins in presence of NADPH by LC-ESI-MS analysis; assay type: ADME, Microsome; conditions: read-out: Drug metabolism
[6] = molecular target: Kappa-type opioid receptor (Homo sapiens, UniProt P41145); assay: Displacement of [3H] diprenorphine from kappa opioid receptor (unknown origin); how it was run: as §1
[7] = molecular target: Beta-1 adrenergic receptor (Homo sapiens, UniProt P08588); assay: Displacement of [3H] CGP12177 from beta1 adrenergic receptor (unknown origin)
D(3) dopamine receptor = D(3) dopamine receptor (Homo sapiens, UniProt P35462); assay: Displacement of [3H] Spiperone from human D3 receptor expressed in CHO cells by competitive radioligand binding assay; assay type: cell-based
[8] = Drug metabolism in Sprague-Dawley rat liver microsomes assessed as metabolite formation at 20 uM measured after 120 mins in presence of NADPH by LC-ESI-MS analysis; assay type: ADME, Microsome; conditions: 2 h
D(1B) dopamine receptor = D(1B) dopamine receptor (Homo sapiens, UniProt P21918); assay: Displacement of [3H] SCH23390 from D5 receptor (unknown origin)
Mu-type opioid receptor = Mu-type opioid receptor (Homo sapiens, UniProt P35372); assay: Displacement of [3H] diprenorphine from mu opioid receptor (unknown origin); how it was run: as §1
[9] = molecular target: 5-hydroxytryptamine receptor 2A (Homo sapiens, UniProt P28223); assay: Displacement of [3H] Ketanserin from 5HT2A receptor (unknown origin)
[10] = molecular target: Beta-2 adrenergic receptor (Homo sapiens, UniProt P07550); assay: Displacement of [3H] CGP12177 from beta2 adrenergic receptor (unknown origin)
[11] = molecular target: T4, Muscarinic acetylcholine receptor M1 (Homo sapiens, UniProt P11229); assay: Displacement of [3H] NMS from muscarinic M1 receptor (unknown origin); how it was run: as §1
T4 sequence (P11229 whole entry): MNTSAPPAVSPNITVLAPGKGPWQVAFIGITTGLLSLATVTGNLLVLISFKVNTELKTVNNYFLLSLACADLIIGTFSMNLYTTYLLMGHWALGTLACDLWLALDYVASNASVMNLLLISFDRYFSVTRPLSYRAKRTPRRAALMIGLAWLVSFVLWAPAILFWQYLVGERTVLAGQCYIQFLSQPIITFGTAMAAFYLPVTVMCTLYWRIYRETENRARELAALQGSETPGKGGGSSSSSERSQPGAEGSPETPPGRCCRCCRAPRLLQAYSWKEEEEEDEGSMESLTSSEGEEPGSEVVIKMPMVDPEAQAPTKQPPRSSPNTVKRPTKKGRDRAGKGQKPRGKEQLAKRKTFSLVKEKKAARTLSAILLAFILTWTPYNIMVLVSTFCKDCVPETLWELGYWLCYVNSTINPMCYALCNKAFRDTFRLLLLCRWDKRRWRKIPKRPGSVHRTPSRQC

[12] = molecular target: T5, Alpha-1A adrenergic receptor (Homo sapiens, UniProt P35348); assay: Displacement of [3H] prazosin from alpha1A adrenergic receptor (unknown origin)
T5 sequence (P35348 whole entry): T2 sequence (whole entry)

D(1A) dopamine receptor = D(1A) dopamine receptor (Homo sapiens, UniProt P21728); assay: Displacement of [3H] SCH23390 from D1 receptor (unknown origin)
[13] = molecular target: Muscarinic acetylcholine receptor M3 (Homo sapiens, UniProt P20309); assay: Displacement of [3H] NMS from muscarinic M3 receptor (unknown origin); how it was run: as §1
[14] = molecular target: T6, Alpha-2A adrenergic receptor (Homo sapiens, UniProt P08913); assay: Displacement of [3H] RX821002 from alpha2A adrenergic receptor (unknown origin)
T6 sequence (P08913 whole entry): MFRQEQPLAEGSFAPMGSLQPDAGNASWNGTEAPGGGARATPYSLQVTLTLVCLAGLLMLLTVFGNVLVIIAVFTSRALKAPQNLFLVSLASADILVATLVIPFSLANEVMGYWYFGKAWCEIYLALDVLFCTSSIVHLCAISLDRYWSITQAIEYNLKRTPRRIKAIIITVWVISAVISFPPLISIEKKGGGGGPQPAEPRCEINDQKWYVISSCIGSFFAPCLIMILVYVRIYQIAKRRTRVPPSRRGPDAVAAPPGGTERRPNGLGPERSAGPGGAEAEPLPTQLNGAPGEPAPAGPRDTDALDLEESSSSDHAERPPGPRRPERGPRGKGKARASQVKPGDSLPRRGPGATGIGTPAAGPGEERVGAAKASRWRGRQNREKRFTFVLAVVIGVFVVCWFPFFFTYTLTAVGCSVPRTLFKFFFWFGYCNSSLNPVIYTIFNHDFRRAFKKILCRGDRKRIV

[15] = molecular target: Delta-type opioid receptor (Homo sapiens, UniProt P41143); assay: Displacement of [3H] diprenorphine from delta opioid receptor (unknown origin)
[16] = molecular target: T7, 5-hydroxytryptamine receptor 1A (Homo sapiens, UniProt P08908); assay: Displacement of [3H] WAY100635 from 5HT1A receptor (unknown origin); how it was run: as §1
T7 sequence (P08908 whole entry): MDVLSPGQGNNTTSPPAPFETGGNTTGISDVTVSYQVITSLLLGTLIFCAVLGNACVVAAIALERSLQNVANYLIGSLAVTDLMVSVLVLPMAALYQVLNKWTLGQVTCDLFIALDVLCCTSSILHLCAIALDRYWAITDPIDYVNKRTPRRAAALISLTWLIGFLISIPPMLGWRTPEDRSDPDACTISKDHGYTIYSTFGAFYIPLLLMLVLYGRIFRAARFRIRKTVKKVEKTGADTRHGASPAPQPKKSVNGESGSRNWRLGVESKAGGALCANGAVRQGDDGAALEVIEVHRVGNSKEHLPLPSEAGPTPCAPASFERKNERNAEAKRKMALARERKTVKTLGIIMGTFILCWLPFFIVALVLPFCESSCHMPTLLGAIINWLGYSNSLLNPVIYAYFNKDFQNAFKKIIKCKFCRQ

Homo sapiens [17] = species: Homo sapiens; assay: Selectivity index, ratio of Ki for displacement of [3H] Spiperone from human D3 receptor expressed in CHO cells to Ki for displacement of [3H] Spiperone from human D4.4 receptor expressed in CHO cells; assay type: cell-based
How it was run: (§2)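 Competition binding against [3H]spiperone on membranes of CHO cells stably expressing cloned human D2L, D2S, D3 or D4.4 receptors. Ki from monophasic curve fits; mean ± SEM of three to seven experiments, each in triplicate. Selectivity calculated as Ki(D2L, D2S or D3) divided by Ki(D4.4).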

Homo sapiens [18] = species: Homo sapiens; assay: Selectivity index, ratio of Ki for displacement of [3H] Spiperone from human D2S receptor expressed in CHO cells to Ki for displacement of [3H] Spiperone from human D4.4 receptor expressed in CHO cells; assay type: cell-based; how it was run: as §2
Homo sapiens [19] = species: Homo sapiens; assay: Selectivity index, ratio of Ki for displacement of [3H] Spiperone from human D2L receptor expressed in CHO cells to Ki for displacement of [3H] Spiperone from human D4.4 receptor expressed in CHO cells; assay type: cell-based; how it was run: as §2
D(4) dopamine receptor [20] = molecular target: T8, D(4) dopamine receptor (Homo sapiens, UniProt P21917); assay: Antagonist activity at […] D4 receptor (unknown origin) expressed in HEK293 cells co-expressing beta-arrestin2 assessed as inhibition of quinpirole-induced beta-arrestin2 recruitment preincubated for 30 mins followed by quinpirole addition and further incubated for 6 hrs by Path-Hunter assay; assay type: cell-based
T8 sequence (P21917 whole entry): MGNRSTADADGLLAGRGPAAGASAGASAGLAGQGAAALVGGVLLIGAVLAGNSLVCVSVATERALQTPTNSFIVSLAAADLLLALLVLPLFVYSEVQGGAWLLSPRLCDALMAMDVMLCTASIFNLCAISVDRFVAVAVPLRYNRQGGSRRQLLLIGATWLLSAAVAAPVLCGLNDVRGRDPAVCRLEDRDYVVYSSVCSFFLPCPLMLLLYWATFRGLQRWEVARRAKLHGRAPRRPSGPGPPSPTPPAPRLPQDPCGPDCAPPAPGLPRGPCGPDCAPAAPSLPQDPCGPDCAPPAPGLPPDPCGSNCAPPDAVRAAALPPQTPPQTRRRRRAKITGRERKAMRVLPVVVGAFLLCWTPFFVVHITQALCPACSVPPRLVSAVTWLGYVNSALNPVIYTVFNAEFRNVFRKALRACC

D(4) dopamine receptor [21] = molecular target: T8, D(4) dopamine receptor; assay type: cell-based, HEK293
D(4) dopamine receptor [22] = molecular target: T8, D(4) dopamine receptor; assay: Agonist activity at human D4 receptor expressed in HEK293T cells co-expressing G-alphaqi assessed as accumulation of inositol monophosphate using d2-labelled IP1 conjugate incubated for 90 mins by HTRF assay; assay type: functional, cell-based
D(4) dopamine receptor [23] = molecular target: T8, D(4) dopamine receptor; assay: Displacement of [3H] Spiperone from human D4.4 receptor expressed in CHO cells by competitive radioligand binding assay; assay type: cell-based

T1 sequence (P14416 whole entry): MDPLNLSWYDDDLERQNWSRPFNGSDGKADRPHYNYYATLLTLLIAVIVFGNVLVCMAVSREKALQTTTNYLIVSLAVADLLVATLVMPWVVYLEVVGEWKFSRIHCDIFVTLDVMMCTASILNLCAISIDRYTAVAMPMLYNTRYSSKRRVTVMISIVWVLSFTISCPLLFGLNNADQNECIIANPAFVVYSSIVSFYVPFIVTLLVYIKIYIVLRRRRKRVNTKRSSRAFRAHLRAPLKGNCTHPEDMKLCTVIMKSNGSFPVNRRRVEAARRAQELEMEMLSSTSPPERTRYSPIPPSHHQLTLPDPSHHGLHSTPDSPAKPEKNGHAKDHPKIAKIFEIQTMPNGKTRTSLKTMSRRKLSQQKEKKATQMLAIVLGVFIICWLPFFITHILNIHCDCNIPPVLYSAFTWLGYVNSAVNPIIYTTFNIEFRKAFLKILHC
D(3) dopamine receptor, sequence (P35462 whole entry): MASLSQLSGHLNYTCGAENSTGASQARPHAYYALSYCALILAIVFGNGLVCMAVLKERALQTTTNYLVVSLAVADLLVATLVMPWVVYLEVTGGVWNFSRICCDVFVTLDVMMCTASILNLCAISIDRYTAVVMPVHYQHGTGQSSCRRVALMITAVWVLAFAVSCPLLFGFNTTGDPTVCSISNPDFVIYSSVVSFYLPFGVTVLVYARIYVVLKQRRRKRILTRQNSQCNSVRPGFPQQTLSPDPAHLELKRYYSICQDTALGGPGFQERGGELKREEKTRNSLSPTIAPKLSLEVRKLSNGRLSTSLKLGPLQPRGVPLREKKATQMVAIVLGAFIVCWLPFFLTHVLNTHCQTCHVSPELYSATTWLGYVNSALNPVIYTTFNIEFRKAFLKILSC
D(1B) dopamine receptor, sequence (P21918 whole entry): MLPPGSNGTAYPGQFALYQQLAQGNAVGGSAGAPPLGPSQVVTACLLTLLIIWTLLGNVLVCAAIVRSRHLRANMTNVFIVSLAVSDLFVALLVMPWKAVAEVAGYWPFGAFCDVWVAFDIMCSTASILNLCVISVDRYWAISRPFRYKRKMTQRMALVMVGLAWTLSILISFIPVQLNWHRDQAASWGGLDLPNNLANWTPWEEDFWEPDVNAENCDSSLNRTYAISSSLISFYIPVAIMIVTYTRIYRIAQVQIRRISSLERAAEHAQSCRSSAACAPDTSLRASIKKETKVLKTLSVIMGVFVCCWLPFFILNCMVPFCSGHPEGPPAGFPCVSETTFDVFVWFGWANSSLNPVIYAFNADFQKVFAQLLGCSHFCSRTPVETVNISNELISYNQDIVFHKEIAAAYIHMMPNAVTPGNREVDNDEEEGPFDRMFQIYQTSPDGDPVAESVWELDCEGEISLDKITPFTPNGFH
Muscarinic acetylcholine receptor M3, sequence (P20309 whole entry): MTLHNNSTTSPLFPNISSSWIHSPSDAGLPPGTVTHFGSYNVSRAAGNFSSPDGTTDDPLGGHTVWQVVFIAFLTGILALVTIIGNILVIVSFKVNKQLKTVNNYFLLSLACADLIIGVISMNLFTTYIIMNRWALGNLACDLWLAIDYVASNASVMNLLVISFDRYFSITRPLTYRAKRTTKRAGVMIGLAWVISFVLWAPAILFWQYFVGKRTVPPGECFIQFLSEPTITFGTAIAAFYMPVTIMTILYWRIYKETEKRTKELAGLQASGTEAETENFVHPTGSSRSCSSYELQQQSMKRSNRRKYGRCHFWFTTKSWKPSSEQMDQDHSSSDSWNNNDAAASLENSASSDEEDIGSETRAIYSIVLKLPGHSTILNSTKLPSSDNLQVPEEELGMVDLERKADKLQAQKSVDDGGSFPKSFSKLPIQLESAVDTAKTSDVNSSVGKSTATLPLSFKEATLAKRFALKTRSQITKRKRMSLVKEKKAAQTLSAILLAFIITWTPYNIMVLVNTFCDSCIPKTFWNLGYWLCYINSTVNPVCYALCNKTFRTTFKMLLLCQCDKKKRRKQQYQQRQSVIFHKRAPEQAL
5-hydroxytryptamine receptor 2A, sequence (P28223 whole entry): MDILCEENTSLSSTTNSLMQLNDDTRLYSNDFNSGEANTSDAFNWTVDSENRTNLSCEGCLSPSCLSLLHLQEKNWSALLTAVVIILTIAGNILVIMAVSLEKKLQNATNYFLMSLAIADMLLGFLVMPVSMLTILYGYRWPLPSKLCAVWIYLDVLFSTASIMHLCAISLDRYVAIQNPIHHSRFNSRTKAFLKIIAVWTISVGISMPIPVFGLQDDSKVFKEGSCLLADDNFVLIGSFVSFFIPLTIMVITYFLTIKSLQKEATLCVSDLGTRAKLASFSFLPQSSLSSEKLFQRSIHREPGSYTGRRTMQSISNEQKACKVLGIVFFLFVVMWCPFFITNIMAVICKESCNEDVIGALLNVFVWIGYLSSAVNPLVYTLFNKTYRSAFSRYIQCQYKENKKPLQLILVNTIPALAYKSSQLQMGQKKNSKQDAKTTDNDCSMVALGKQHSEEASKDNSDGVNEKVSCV
Beta-2 adrenergic receptor, sequence (P07550 whole entry): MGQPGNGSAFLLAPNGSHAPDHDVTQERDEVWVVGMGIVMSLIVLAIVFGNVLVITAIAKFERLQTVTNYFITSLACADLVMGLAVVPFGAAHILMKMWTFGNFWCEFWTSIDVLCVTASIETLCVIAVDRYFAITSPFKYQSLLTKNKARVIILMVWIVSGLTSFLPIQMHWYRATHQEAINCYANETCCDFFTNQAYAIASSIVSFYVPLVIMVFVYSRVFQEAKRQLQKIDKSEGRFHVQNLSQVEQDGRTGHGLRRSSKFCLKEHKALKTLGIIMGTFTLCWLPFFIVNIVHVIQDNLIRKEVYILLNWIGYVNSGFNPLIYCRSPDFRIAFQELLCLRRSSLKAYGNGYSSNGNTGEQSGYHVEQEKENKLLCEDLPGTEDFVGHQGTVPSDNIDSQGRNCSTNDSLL
Delta-type opioid receptor, sequence (P41143 whole entry): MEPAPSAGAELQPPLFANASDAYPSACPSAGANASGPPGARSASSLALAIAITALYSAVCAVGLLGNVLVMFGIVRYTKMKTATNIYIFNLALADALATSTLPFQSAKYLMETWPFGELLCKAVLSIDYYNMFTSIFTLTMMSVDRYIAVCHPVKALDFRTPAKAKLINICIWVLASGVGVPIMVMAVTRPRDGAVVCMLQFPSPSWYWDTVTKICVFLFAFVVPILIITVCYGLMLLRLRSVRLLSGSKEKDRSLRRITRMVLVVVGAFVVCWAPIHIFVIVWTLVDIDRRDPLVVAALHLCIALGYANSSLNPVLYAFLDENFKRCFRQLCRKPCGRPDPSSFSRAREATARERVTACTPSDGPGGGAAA
D(1A) dopamine receptor, sequence (P21728 whole entry): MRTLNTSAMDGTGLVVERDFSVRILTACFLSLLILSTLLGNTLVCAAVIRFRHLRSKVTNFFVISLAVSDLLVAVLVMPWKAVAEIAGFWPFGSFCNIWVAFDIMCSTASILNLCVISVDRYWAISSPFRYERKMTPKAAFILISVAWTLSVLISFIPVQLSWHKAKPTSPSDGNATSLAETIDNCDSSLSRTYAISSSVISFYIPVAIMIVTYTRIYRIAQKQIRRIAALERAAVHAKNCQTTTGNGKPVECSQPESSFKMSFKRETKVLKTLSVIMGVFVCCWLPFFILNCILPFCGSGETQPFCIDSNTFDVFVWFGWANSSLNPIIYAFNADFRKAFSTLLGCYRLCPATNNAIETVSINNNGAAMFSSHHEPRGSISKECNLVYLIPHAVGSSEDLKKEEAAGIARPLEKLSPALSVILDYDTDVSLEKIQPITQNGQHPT
Beta-1 adrenergic receptor, sequence (P08588 whole entry): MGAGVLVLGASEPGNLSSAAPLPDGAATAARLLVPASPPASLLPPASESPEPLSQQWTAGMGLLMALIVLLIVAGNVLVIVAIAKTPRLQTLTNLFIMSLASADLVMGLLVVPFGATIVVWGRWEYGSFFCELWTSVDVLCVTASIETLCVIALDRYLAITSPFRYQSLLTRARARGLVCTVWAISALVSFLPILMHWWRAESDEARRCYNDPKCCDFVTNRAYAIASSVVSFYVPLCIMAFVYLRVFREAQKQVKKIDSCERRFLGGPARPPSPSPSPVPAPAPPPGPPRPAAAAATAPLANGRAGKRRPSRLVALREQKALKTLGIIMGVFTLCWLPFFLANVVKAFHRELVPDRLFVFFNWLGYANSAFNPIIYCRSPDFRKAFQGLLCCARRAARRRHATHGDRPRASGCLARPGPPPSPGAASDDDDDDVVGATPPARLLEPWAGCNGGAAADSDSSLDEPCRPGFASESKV
Kappa-type opioid receptor, sequence (P41145 whole entry): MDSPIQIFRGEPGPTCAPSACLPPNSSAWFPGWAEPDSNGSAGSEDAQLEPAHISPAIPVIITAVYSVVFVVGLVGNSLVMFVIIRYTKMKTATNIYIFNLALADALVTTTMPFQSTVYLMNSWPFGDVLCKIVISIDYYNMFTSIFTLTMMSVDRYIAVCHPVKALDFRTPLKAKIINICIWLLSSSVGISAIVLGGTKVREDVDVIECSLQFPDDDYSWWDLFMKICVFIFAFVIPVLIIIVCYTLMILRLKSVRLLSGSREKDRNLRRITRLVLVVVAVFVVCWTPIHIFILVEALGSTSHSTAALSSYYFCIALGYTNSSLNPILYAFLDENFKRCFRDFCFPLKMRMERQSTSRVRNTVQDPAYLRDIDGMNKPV
Mu-type opioid receptor, sequence (P35372 whole entry): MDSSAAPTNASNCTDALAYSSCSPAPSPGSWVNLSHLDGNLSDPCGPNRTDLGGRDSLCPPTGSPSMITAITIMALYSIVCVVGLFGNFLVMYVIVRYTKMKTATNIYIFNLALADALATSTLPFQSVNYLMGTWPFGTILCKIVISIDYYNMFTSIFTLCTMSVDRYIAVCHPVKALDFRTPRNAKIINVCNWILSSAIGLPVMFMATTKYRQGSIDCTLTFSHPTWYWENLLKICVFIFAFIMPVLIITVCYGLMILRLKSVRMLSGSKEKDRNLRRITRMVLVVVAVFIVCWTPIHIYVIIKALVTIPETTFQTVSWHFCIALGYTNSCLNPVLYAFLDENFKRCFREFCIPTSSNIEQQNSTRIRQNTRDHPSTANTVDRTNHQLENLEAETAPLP

## COc1ccccc1N1CCN(CCCNC(=O)NN(Cc2ccccc2)c2ccccc2)CC1
D(2) dopamine receptor [1]
  Ki: 73 nM
[2]
  Activity: inactive
[3]
  Ki: 14000 nM
D(2) dopamine receptor [4]
  Ki: 77 nM
[5]
  remaining at 2 h, 20 µM: 10%
[6]
  Ki: 3900 nM
[7]
  Ki: 13000 nM
D(3) dopamine receptor
  Ki: 170 nM
[8]
  Drug metabolism: Metabolite_Detected
D(1B) dopamine receptor
  Ki: 340 nM
Mu-type opioid receptor
  Ki: 2000 nM
[9]
  Ki: 65 nM
[10]
  Ki: 1800 nM
[11]
  Ki: 25000 nM
[12]
  Ki: 1.7 nM
D(1A) dopamine receptor
  Ki: 200 nM
[13]
  Ki: 25000 nM
[14]
  Ki: 400 nM
[15]
  Ki: 10000 nM
[16]
  Ki: 17 nM

## COc1ccccc1N1CCN(CCCNC(=O)NN(Cc2ccccc2)c2ccc(F)cc2)CC1
D(2) dopamine receptor [1]
  Ki: 4.3 nM
Homo sapiens [17]
  Ratio Ki: 45
D(2) dopamine receptor [4]
  Ki: 6.6 nM
Homo sapiens [18]
  Ratio Ki: 7.8
D(3) dopamine receptor
  Ki: 25 nM
Homo sapiens [19]
  Ratio Ki: 12
D(4) dopamine receptor [20]
  IC50: 49 nM
D(4) dopamine receptor [21]
  EC50: 340 nM
D(4) dopamine receptor [22]
  EC50: 1.8 nM
D(4) dopamine receptor [23]
  Ki: 0.55 nM
